Shown are actives, neighbours in structure and some others; about 2.9% of the full set was active somewhere.
HTRA1 inh: inhibitors of human serine peptidase HTRA1. Q92743. recombinant HTRA1, FP-rhodamine activity-based probe, fluorescence polarization. inhibition, % at 5.96 µM. 0.5% of 340,000 active. AID 504803; in the data active = inhibition above about 36%
SIAE primary: inhibitors of human sialic acid acetylesterase SIAE. Q9HAT2. SIAE FP-Rh probe binding, fluorescence polarization. inhibition, % at 9.66 µM. 0.69% of 370,000 active. AID 1053197;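 active = inhibition above a cutoff: mean of compounds within the control limits plus 3 SD of those, cut at about 17% in these data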
TCR CD3 inh: blocks the human TCR-CD3 interaction; inhibition, % at 9.4 µM; TAMRA-labeled TCR probe fluorescence, biochemical; AID 651800; 0.37% of 360,000 active; in the data active = inhibition above about 19%;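 note: recombinant mutant TCR 2C K166C tagged with TAMRA read by polarization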
PRMT1 inh: blocks human protein arginine methyltransferase 1; inhibition, % at 2.79 µM; 1.3% of 370,000 active; recombinant PRMT1, activity-based probe fluorescence polarization; Q99873;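 active = inhibition above about 21% made by adding two undisclosed values, limit read from the data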
PAD4 FP inh: blocks human protein arginine deiminase 4; Q9UM07; recombinant PAD4, RCA probe fluorescence polarization; inhibition, % at 6.36 µM; 0.41% of 330,000 active; AID 485272;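 active = percent inhibition above a cutoff equal to the mean of all tested compounds plus 3 SD, cut at about 15% in these data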
Target sequence (Q9UM07 whole entry, looked up): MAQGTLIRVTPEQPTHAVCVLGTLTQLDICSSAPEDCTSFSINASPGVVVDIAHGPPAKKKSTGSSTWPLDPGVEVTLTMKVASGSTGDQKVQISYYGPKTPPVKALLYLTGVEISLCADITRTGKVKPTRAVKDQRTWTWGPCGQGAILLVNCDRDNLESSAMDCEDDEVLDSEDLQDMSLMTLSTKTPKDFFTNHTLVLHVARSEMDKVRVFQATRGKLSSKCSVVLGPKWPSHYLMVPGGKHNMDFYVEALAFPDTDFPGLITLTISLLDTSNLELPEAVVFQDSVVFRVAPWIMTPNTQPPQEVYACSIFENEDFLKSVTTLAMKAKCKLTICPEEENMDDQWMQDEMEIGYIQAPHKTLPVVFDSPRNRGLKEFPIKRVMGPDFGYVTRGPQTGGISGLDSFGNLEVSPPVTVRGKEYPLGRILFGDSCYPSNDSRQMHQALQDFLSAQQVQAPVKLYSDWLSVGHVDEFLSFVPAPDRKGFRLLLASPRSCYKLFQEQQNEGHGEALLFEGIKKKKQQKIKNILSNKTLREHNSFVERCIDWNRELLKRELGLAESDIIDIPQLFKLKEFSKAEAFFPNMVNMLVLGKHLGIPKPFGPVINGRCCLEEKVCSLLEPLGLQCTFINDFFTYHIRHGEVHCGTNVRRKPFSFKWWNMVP
ABHD4 inh: inhibitors of mouse ABHD4. Q8VD66. purified mABHD4, FP-Rh probe fluorescence polarization. inhibition, % at 8.92 µM. 0.54% of 370,000 active;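 active = inhibition exceeding the mean over every tested compound plus 3 SD, cut at about 30% in these data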
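Assay system: mouse ABHD4 enzyme, wild type / Also added: fluorescent activity-based probe FP-Rh / Doses: single nominal dose of 8.92 µM, 0.89% DMSO final / Timing: 45 min compound pre-incubation plus 60 min probe step, 25 °C / Signal: FP readout, ex 525 nm / em 598 nm / Control set: S159A mutant/DMSO as 100%, compound-well median as 0%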
ABHD4 confirm: confirmation of mouse ABHD4 inhibitors; shares compounds with ABHD4 inh; purified mABHD4, FP-Rh probe fluorescence polarization; inhibition, % at 8.92 µM; 55% of 1,800 active; AID 720658;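 active = mean inhibition across replicates above the hit cutoff set in the primary screen, cut at about 30% in these data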
SIAE inh conf: human SIAE inhibition, confirmation; shares compounds with SIAE primary; SIAE FP-Rh activity-based probe, fluorescence polarization; inhibition, % at 9.66 µM; 13% of 2,300 active; AID 1117263;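 active = mean inhibition of the replicates above the hit cutoff set in the primary screen, cut at about 17% in these data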;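 note: inhibitors lower polarization as more probe stays unbound to SIAE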
Large screens that a line does not name were inactive (follow-up assays come after a bar, where shown).

C=CCNc1nc(Nc2ccc(OC)c(OC)c2)c2sc(-c3ccccc3)cc2n1	SIAE primary 25, ABHD4 inh 42 (no result: HTRA1 inh, PAD4 FP inh) | ABHD4 confirm 51 | SIAE inh conf 33
COc1ccc2c3c(cccc13)OC2=O	none
CN(C)S(=O)(=O)c1cccc(NC(=S)NC(=O)c2ccco2)c1	none (no result: PAD4 FP inh)
O=C1N=c2ccccc2=C1c1sc(=S)n(NC(=O)c2ccccc2)c1O	SIAE primary 23, ABHD4 inh 33 | ABHD4 confirm 42 | SIAE inh conf 31
Nc1cc2[nH]c(=O)c3ccccc3c2cc1[N+](=O)[O-]	none (no result: PAD4 FP inh)
CCCCCNC(=O)C(c1ccncc1)n1c(=O)c(-c2ccco2)nc2ccccc21 (centres undefined)	ABHD4 inh 32 (no result: HTRA1 inh, PAD4 FP inh) | ABHD4 confirm inactive
COc1ccccc1CNc1nc(NCc2ccc(C(C)C)cc2)c2sccc2n1	ABHD4 inh 36 (no result: HTRA1 inh, PAD4 FP inh) | ABHD4 confirm 34
CCOC(=O)[C@@]12CN(C(=O)OC(C)(C)C)CC=C1N(Cc1ccc(OC)cc1)C(=O)[C@H]2CC(=O)NCCCCc1ccccc1	none (no result: HTRA1 inh, TCR CD3 inh, PAD4 FP inh)
COc1ccc(/C=N/NC(=O)c2cc3c(OC)ccc(OC)c3[nH]2)cc1O	SIAE primary 24, ABHD4 inh 33 | ABHD4 confirm 47 | SIAE inh conf inactive
Cc1conc1NC(c1cccs1)c1ccc2cccnc2c1O (centres undefined)	none (no result: HTRA1 inh, SIAE primary, TCR CD3 inh, PRMT1 inh, ABHD4 inh)
CCCCCCCN(c1ccccc1)[C@@H]1C[C@H]2CCCC(=O)N3CC[C@@H](C1)[C@@H]23	ABHD4 inh 31 (no result: PAD4 FP inh) | ABHD4 confirm 53
CN(C)c1ccc(N=Nc2ccccc2C(=O)OCC(=O)NC2CCCC2)cc1	none
C[C@H]1O[C@@H](n2c3ccc(Cl)cc3c3ccc4c5cc(Cl)ccc5[nH]c4c32)[C@H](O)[C@H](O)[C@H]1O	none (no result: HTRA1 inh, TCR CD3 inh, PAD4 FP inh)
Cc1ccc2c(c1)-c1c(cnn1CC(=O)NCCc1ccccc1F)CO2	none (no result: HTRA1 inh, TCR CD3 inh, PAD4 FP inh)
COc1ccc(-c2nnc3n2N=C(c2cccc([N+](=O)[O-])c2)CS3)cc1	none (no result: HTRA1 inh, TCR CD3 inh, PAD4 FP inh)
O=C(O)Cc1c[nH]c2cccc(O)c12	SIAE primary 23, PRMT1 inh 32, ABHD4 inh 53 | ABHD4 confirm inactive | SIAE inh conf inactive
Cc1ccc(NC(=O)c2cccc3c2-c2ccccc2C3=O)c(C)c1	none (no result: HTRA1 inh, TCR CD3 inh, PAD4 FP inh)
CC(C)C(=O)NC(c1ccco1)c1ccc2cccnc2c1O (centres undefined)	none
CCOc1cccc(N)c1	none (no result: SIAE primary, TCR CD3 inh, PRMT1 inh, ABHD4 inh)
C[C@@H]1ON(C)[C@H]2C[C@H]3c4cc(-c5ccc(F)cc5)ccc4CCN3C[C@@H]12	none (no result: HTRA1 inh, PAD4 FP inh)
O=C(NC1CCCCN(Cc2ccc(Cl)cc2)C1=O)c1ccc2ccccc2c1 (centres undefined)	none (no result: HTRA1 inh, TCR CD3 inh, PAD4 FP inh)
O=C(O)c1cccc(N/N=C/C2=C(Cl)c3cc(Cl)ccc3SC2)c1	SIAE primary 21, ABHD4 inh 30 (no result: PAD4 FP inh) | ABHD4 confirm 87 | SIAE inh conf 31
CCCCNS(=O)(=O)CC1NCCc2ccccc21 (centres undefined)	none (no result: HTRA1 inh, TCR CD3 inh, PAD4 FP inh)
O=C(CN1C(=O)/C(=C2/SC(=S)N(CCS(=O)(=O)O)C2=O)c2ccccc21)Nc1cccc(Br)c1	SIAE primary 18, ABHD4 inh 60 | ABHD4 confirm 70 | SIAE inh conf inactive
CN(C)c1ccc(N=Nc2ccccc2C(=O)OCC(=O)NCC2CCCCC2)cc1	ABHD4 inh 42 | ABHD4 confirm 40
CC1=C([N+](=O)[O-])C(c2cccc(Br)c2)C2=C(N1)c1ccccc1C2=O (centres undefined)	SIAE primary 28, ABHD4 inh 30 | ABHD4 confirm 35 | SIAE inh conf inactive
COc1ccc(CCNC(=O)Nc2ccc3c(c2)[C@]2(CC(=O)N(CC(C)C)C2c2ccccc2)C(=O)N3C)cc1OC (some centres undefined)	none (no result: HTRA1 inh, TCR CD3 inh, PAD4 FP inh)
C[C@@H]1ON(C)[C@H]2C[C@H]3c4[nH]c5c(-c6ccc(C(F)(F)F)cc6)cccc5c4CCN3C(=O)[C@@H]12	ABHD4 inh 30 (no result: HTRA1 inh, PAD4 FP inh) | ABHD4 confirm inactive
CC(=O)N1CCN(c2ccc(NCc3ccc(Br)o3)cc2)CC1	ABHD4 inh 38 | ABHD4 confirm inactive
Nc1c(Br)cc2c([nH]c(=O)c3ccccc32)c1Br	ABHD4 inh 42 (no result: PAD4 FP inh) | ABHD4 confirm 37
